# Mdm2 MdmX PPI – inhibitors of human Mdm2-MdmX association, primary screen, cell-based, luminescence, split luciferase, SaOS-2, uHTS; Protein Mdm4 (Homo sapiens) + E3 ubiquitin-protein ligase Mdm2 (Homo sapiens), …; SaOS-2 split-luciferase Mdm2/MdmX complementation; inhibition, % at 8 µM; actives 3% (n = 330,000); AID 485346, 2010;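 active = inhibition of at least 50% at 8 µM in the primary screen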
# Target sequence (O15151 whole entry, looked up): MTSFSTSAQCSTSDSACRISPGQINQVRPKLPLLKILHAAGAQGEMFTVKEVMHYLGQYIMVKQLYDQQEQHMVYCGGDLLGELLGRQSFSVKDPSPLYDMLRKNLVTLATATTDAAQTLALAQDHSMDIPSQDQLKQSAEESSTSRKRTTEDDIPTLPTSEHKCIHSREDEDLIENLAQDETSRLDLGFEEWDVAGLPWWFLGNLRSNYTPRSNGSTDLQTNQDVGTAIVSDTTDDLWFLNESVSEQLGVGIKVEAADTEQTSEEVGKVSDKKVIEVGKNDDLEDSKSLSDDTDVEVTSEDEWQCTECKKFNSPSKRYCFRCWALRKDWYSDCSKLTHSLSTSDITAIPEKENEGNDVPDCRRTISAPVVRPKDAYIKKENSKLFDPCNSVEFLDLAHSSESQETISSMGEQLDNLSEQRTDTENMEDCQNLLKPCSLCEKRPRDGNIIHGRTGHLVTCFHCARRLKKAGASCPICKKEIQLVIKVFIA
# Target sequence (Q00987 whole entry, looked up): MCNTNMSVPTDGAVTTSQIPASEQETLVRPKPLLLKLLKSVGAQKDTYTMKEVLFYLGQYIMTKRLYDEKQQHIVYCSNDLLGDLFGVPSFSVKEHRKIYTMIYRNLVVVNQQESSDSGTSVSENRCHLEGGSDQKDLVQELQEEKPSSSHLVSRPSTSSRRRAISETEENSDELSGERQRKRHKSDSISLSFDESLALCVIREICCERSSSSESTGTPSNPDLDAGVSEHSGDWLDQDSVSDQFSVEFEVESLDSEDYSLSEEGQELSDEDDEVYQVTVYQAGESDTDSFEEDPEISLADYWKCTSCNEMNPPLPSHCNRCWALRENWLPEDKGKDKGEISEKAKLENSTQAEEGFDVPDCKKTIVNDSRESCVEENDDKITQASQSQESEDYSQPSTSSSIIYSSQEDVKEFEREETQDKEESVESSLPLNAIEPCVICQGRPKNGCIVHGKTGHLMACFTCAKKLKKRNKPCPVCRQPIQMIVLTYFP
# CSC inhib – cancer stem cell viability inhibitors, primary screen, luminescence; actives 1.1% (n = 300,000); inhibition, % at 7.5 µM; cancer stem cell-like cells viability; in the data active = inhibition above about 75%; tested in HMLE shEcad cells
# T cruzi repl – inhibitors of intracellular T. cruzi growth, primary screen, luminescence, NIH3T3 host cells; actives 1.4% (n = 300,000); T. cruzi beta-gal in NIH3T3, 90 h; inhibition, % (test concentration not listed);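 active = mean inhibition across valid replicates above about 55%, limit read from the data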;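 note: signal also drops with host cell toxicity which is not excluded here; 0% = plate median of DMSO wells and 100% = zero luminescence signal; higher percent means less beta-gal luminescence so fewer parasites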
#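 Assay system: NIH/3T3 host cells with β-galactosidase reporter T. cruzi; input: 5,000 host fibroblasts per well; compound: single 50 nL compound addition per well in DMSO; timing: ≥90 h infection period, 3 h prior cell attachment; measured by: GalScreen β-gal luminescence, detergent lysis, 60 min; evaluation: percent inhibition of parasite-derived β-gal signal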
# SKKanGAS inh – S. pyogenes SKKanGAS growth inhibitors in kanamycin, primary screen, streptokinase expression inhibitor project, SKKanGAS strain, BacTiter-Glo luminescence; 6 h; inhibition, % at 7.5 µM; actives 1.3% (n = 300,000); AID 1662, 2009;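 active = mean replicate score, as percent of positive control median, at least 50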;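 note: strain carries kanamycin resistance gene driven by streptokinase promoter and grows in 40 µg/ml kanamycin; loss of luminescence reflects streptokinase promoter inhibition or plain growth inhibition; 0% = median of DMSO wells and 100% = positive control at its reference dose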
# aSyn 5UTR inh – MLPCN primary screen, SNCA 5' untranslated region. alpha-synuclein 5'UTR reporter, inhibitor activity. actives 0.82% (n = 300,000). AID 1813, 2009. inhibition, % (tested at 7.5 µM); in the data active = inhibition above about 60%;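 note: H4 neuroglioblastoma cells stably carrying SNCA 5'UTR luciferase fusion; 0% = DMSO wells and 100% = positive control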
# * marks the source's active call; other numbers are inactive results; x = no result given. Hits are enriched below; roughly 5.4% of the tested compounds scored in any of these assays.
SMILES,Mdm2 MdmX PPI,CSC inhib,T cruzi repl,SKKanGAS inh,aSyn 5UTR inh
O=C(Nc1cc(Sc2ccccn2)cc([N+](=O)[O-])c1)c1cccc(Cl)c1,21.9,50.3,58.6*,14.2,18.9
Cc1cccc(C)c1NC(=O)CNC(=O)c1ccc2ccccc2n1,-0.9,-14.9,x,x,x
COCCCn1c(=O)c2ccccc2n2c(=S)[nH]nc12,4.8,-11.4,-14.4,7.7,16.5
CCCCn1c(=N)n(CC(=O)C(C)(C)C)c2ccccc21,-20.4,-5.1,62.0*,-3.4,7.3
COc1ccc(C=C2C(=O)c3ccccc3C2=O)cc1O,-5.2,-4.2,-17.0,5.9,-4.2
CC[C@@]12C(=O)N(c3ccc(C)cc3)C(=O)N1[C@H](c1cccc(C)c1)[C@@H]1C(=O)N(Cc3ccccc3)C(=O)[C@@H]12,-10.5,-15.8,-11.9,2.9,15.3
O=C(COc1ccccc1-c1ccccc1)N/N=C/c1cccc2ccccc12,32.1,94.6*,41.1,43.9,75.3*
CCN(CC)S(=O)(=O)c1ccc(C)c(NC(=O)Cn2cnc3cc([N+](=O)[O-])ccc3c2=O)c1,-6.3,3.8,85.5*,1.9,-5.9
COCC1CCN(Cc2cn[nH]c2-c2cc3ccccc3o2)C1 (centres undefined),-9.2,25.7,69.1*,-1.7,-33.8
O=C(NNC(=O)c1cc(-c2ccc(Cl)cc2)nc2ccccc12)c1csc(N2CCOCC2)n1,20.6,31.1,1.5,59.7*,-2.9
O=C(N/N=C/c1ccc([N+](=O)[O-])cc1)c1ccc(NS(=O)(=O)c2cccs2)cc1,-12.7,-5.2,x,x,x
O=C(CSCc1cccc(Cl)c1)Nc1ccccc1-c1ccccc1,28.5,75.4*,5.7,-5.7,7.0
CCCN1CCN(C(=O)c2oc3ccccc3c2NC(=O)COc2ccc(OC)cc2)CC1,14.3,-9.3,17.5,2.2,-3.4
NC(=O)C1CCN(C(=O)c2cc(-c3ccc(Cl)cc3)nc3ccccc23)CC1,7.2,-3.7,x,x,x
CCOC(=O)c1sc(N2C(=O)C(O)=C(C(=O)c3ccc(C)o3)C2c2cccc([N+](=O)[O-])c2)nc1C (centres undefined),x,43.2,-6.9,61.3*,5.5
CCC1(C)Cc2ccccc2-c2nc(-c3ccccc3)oc(=O)c21 (centres undefined),13.0,43.6,9.9,54.1*,-1.2
c1ccc(N(c2ccccc2)c2nc(N3CCCC3)nc(-n3ccnc3)n2)cc1,27.6,101.2*,57.0*,78.5*,-5.2
CN1CCN(CCOc2ccc(Cc3ccccc3)cc2)CC1,16.5,50.8,54.8*,3.7,4.5
CC[C@H](C)C(=O)O[C@H]1CCC=C2C=C[C@H](C)[C@H](CC[C@@H]3C[C@@H](O)CC(=O)O3)[C@H]21,37.2,32.8,-2.2,4.5,40.5
O=C(COC(=O)CSc1ccc(Cl)cc1)Nc1ccc2[nH]c(=O)[nH]c2c1,9.0,5.6,x,x,x
CN(C)CCCSc1nc(-c2ccccc2)nc2c1CCC2,-22.0,17.1,71.3*,1.2,2.5
COc1ccc(/C=C2\SC(=O)N(CCCC(=O)Nc3ccc(C(=O)O)cc3)C2=O)cc1OC,-1.6,-7.0,-6.3,10.3,73.4*
CCOC(=O)c1nc(Nc2ccc(Nc3ccccc3)cc2)c2ccccc2n1,x,x,16.3,55.9*,-48.2
O=C(O)CCCCN1C(=O)/C(=C\c2ccc(OCc3ccccc3)c(OCc3ccccc3)c2)SC1=S,15.6,30.9,11.7,50.1*,-31.6
O=C(NCc1ccco1)c1ccc(COc2ccccc2[N+](=O)[O-])o1,-8.2,-11.9,-18.7,-4.0,2.3
SMILES,Mdm2 MdmX PPI,CSC inhib,T cruzi repl,SKKanGAS inh,aSyn 5UTR inh
O=C(Nc1scc(-c2ccc(Br)cc2)c1C(=O)O)c1ccccc1F,-5.1,24.3,-7.1,78.3*,-36.9
Cc1cccc([N+](=O)[O-])c1NC(=O)CSc1nnc2ccccn12,-32.4,-8.9,x,x,x
CCOC(=O)C1CCN(C2CCN(C(=O)c3oc4c(C)c(C)ccc4c3C)CC2)CC1,29.1,-7.5,28.2,8.4,-25.4
CC(C)OCCCNC(=O)c1cc(-c2cccnc2)nc2ccccc12,17.7,-10.7,-5.6,-6.1,-9.1
Cc1csc(NC(=O)c2cn3ccccc3n2)n1,19.8,28.0,-3.5,23.2,81.6*
O=C(CN1CCSC1=O)Nc1ccc(N2CCOCC2)cc1,14.6,x,x,x,x
CC(C)(C)c1ccc(-c2noc(-c3ccc4c(c3)CCO4)n2)cc1,-63.2,37.7,-8.7,82.4*,-156.8
